# Screens deposited in PubChem by Broad Institute.
# RAD54 branch: inhibitors of human RAD54 branch migration, primary screen, biochemical, fluorescence, single point | DNA repair and recombination protein RAD54-like (Homo sapiens), Q92698 | RAD54 Holliday junction branch migration, FAM/BHQ fluorescence | inhibition, % at 10.4 µM | hit rate 0.14% among 360,000 | AID 602329, 2012;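 active means mean normalized replicate activity at least 40 and at least half of replicates scoring 40 or more; inconclusive means only one of the two criteria met; inactive means mean below 40 and under half of replicates reaching 40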;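 further: 0% = median of neutral control wells and 100% = median of positive control wells; inhibitors cause a drop in the FAM fluorescence signal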
# MLL AF4-AF9 inh: inhibitors of AF4 peptide binding to AF9, primary screen, biochemical, AlphaScreen, biotin-AF4 peptide, FLAG-AF9, single point | Protein AF-9 (Homo sapiens), P42568 | inhibition, % at 10 µM | hit rate 0.47% among 350,000 | AID 651704, 2012;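 active means every replicate reaching a set inhibition limit, whatever the replicate mean, cut at about 25% in these data; inconclusive means mean inhibition reaches that limit but some replicates miss it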;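 further: 0% = plate neutral control median and 100% = total signal loss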
# CASP6 VEID inh: human caspase-6 inhibitors, primary screen, biochemical, VEID-R110 fluorescence, single point, set 2; P55212; purified caspase-6, Z-VEID-R110 cleavage fluorescence; inhibition, % at 12.5 µM; hit rate 0.53% among 350,000;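 active means mean inhibition across replicates at least about 35%, with every replicate also reaching that limit, limit read from the data; inconclusive means only one of the two criteria met; inactive means neither criterion met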;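 further: 0% = median of neutral control wells and 100% = no fluorescence left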
# Target sequence (P55212 24-179 limits assumed): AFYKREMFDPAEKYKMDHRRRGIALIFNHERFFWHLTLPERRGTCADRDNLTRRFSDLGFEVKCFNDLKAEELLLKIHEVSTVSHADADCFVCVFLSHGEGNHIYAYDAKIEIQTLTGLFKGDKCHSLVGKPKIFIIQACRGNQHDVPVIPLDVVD
# Target sequence (P55212 194-293 limits assumed): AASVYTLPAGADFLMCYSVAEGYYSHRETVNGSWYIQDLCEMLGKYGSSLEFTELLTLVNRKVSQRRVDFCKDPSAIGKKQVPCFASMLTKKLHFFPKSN
# S100A4 MyoIIA: inhibitors of S100A4-myosin IIA peptide binding, primary screen, biochemical, fluorescence polarization, TAMRA-MyoIIA peptide. AID 652163, 2013. Protein S100-A4 (Homo sapiens), P26447. hit rate 0.14% among 360,000. inhibition, % at 10.7 µM;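 active means mean inhibition of at least 70% across replicates, with every replicate also reaching that level; inconclusive means mean inhibition reaches 70% but some replicates fall short; inactive means mean inhibition below 70%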
# Target sequence (P26447 whole entry, looked up): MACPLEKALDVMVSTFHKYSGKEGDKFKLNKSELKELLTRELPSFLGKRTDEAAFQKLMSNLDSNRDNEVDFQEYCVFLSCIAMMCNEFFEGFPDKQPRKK
#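 Test system – S100A4 monomer (human) · Compound – single-point compound testing · Schedule – 5 min incubation before reading · Probe or stimulus – TAMRA-labelled myosin IIA heavy-chain peptide probe, 5 nM · Benchmarks – neutral control DMSO, positive control TFP · Medium – Calcium-containing HEPES buffer, pH 7.2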
# RAD52 anneal inh: RAD52 DNA annealing inhibitors, primary screen, biochemical, FRET, single point, set 2; DNA repair protein RAD52 homolog (Homo sapiens), P43351; recombinant RAD52 DNA annealing, FRET fluorescence; inhibition, % at 18.7 µM; hit rate 0.46% among 360,000;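 active means every replicate showing at least 50% inhibition; inconclusive means mean inhibition at least 50% but not in every replicate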
# Xi reactivation: activators of inactive X chromosome reactivation, primary screen, imaging, XiGFP fibroblasts, GFP high-content imaging, set 2; activation, % at 7.58 µM; XiGFP mouse fibroblasts, % GFP-positive cells imaging, 3 d; cells co-treated with 5-aza-dC sensitizer; scaled so ellipticine positive control = 100%; hit rate 0.055% among 360,000;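 active means mean normalized replicate activation at least 10% and every replicate at or above 10%; inconclusive means only one of the two criteria met; inactive means mean below 10% and not all replicates reach 10%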;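 further: 0% = median of on-plate neutral control wells and 100% = ellipticine 6 µM median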
#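 System: XiGFP fibroblasts, SV40-immortalized. Medium: DMEM plus 5-aza-dC sensitizer. Doses: single point. Timing: 3 d treatment, 15 min room-temperature fixation. Control set: ellipticine 6 µM.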
# RAD52 DNA ctr: DNA-binding compounds via dye displacement, dose response, artefact control for RAD52 inhibitor project, biochemical, fluorescence polarization, cherry-pick; Salmon sperm DNA/acridine orange FP displacement; AC50, µM; hit rate 8% among 1,000; AID 652128, 2013; shares compounds with RAD52 anneal inh;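 active means fitted half-maximal concentration for signal loss at or below twice the highest dose tested, in every separate run, actives reach about 64 µM in these data; inconclusive means runs disagree, or flat partial signal loss, or poor fit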
# Active calls of the source: *; i = inactive; ? = inconclusive; · = no result given. This is a sample that favours compounds with a hit; in the whole collection about 1.3% have one here.
SMILES,RAD54 branch,MLL AF4-AF9 inh,CASP6 VEID inh,S100A4 MyoIIA,RAD52 anneal inh,Xi reactivation,RAD52 DNA ctr
COc1ccc(S(=O)(=O)Nc2ccc3c(c2)C(=O)N([C@H](C)CO)C[C@H](C)[C@H](CN(C)S(=O)(=O)c2c(C)noc2C)O3)cc1,-7,2,-1,-9,-8,0,·
Nc1ccc2nc(-c3ccc(Cl)cc3)[nH]c2c1,7,?,-1,-13,51*,0,i
CN(C)c1ccc2c(c1)[C@@H]1C[C@H](CC(=O)NCc3ccccc3)O[C@@H](CO)[C@@H]1O2,2,1,-1,-4,-159,0,·
CCCCCOc1ccc(/C=c2\sc3nc(=O)c(-c4ccccc4)nn3c2=O)cc1OC,·,-3,-1,1,-36,1,·
O=[N+]([O-])c1ccc(Sc2ccccc2Cl)nc1,-5,·,·,·,·,·,·
COc1ccc(NC(=O)O[C@@H](C)[C@@H]2CN3CCc4c([nH]c5ccc(-c6ccc(OC)cc6)cc45)[C@@H]3C[C@@H]2N(C)C(=O)Nc2ccc(OC)cc2)cc1,-4,2,-3,-2,53*,0,i
CO[C@H]1CN(C)C(=O)c2ccc(NC(=O)C3CC3)cc2OC[C@H](C)N(C(=O)Cc2ccccn2)C[C@H]1C,-3,-2,0,-9,1,0,·
O=C(NCC1CCCCC1)C1(CC2CC(c3ccc(Cl)cc3)=NO2)CCNCC1 (stereo not given),11,9,-1,0,67*,0,i
COc1ccc2c(c1OC)C(=O)OC2C1c2c(cc3c(c2OC)OCO3)CCN1C (stereo not given),7,-3,-1,-12,-11,0,·
C[C@@H]1CN([C@@H](C)CO)C(=O)CCCn2nncc2CO[C@H]1CN(C)S(=O)(=O)c1ccc2ccccc2c1,-1,-1,-5,5,-6,0,·
CCN1CCN(c2cc(C)c3cc(NC(=S)NCCCOC)ccc3n2)CC1,21,-2,-49,2,61*,0,i
COc1cc(-c2ccc(N3C(c4ccsc4)=Cc4ccc(F)cc4C3c3c[nH]c4ccc(C#N)cc34)cc2)cc(OC)c1OC (stereo not given),·,-2,0,4,71*,0,i
COCCNC(=O)C[C@H]1CC[C@@H](NC(=O)NC2CCCCC2)[C@H](CO)O1,-3,2,13,27,-6,0,·
Oc1c(CN2CCCCC2)ccc2cccnc12,4,14,69*,4,63*,1,i
Cc1noc(C)c1NC(=O)Nc1ccc2c(c1)C(=O)N([C@H](C)CO)C[C@H](C)[C@@H](CN(C)Cc1ccccc1)OCCCC[C@@H](C)O2,4,-6,-3,3,0,0,·
COc1cc(/C=C2\SC(=O)N(CCN)C2=O)ccc1OS(=O)(=O)c1cc(C)ccc1C,·,11,15,-3,84*,0,i
CCN(CC)CCCN(C(=O)c1ccco1)c1nc(-c2ccc(C)cc2)cs1,25,17,6,3,52*,0,i
CCCCCCCCCCCCC/C=C/[C@@H](O)[C@@H](N)CO,8,-13,1,-27,55*,0,i
C[C@H](CO)N1C[C@H](C)[C@@H](CN(C)Cc2ccncc2)Oc2c(NC(=O)C3CCOCC3)cccc2C1=O,-3,-15,1,3,11,0,·
C/C(=N\NC(=O)c1nnn(-c2nonc2N)c1CN1CCC(C)CC1)c1ccc(Br)cc1,0,2,-2,6,72*,0,i
COCC(=O)N1CC(=O)N2[C@H](C1)[C@@H](c1ccc(-c3cccnc3)cc1)[C@@H]2CO,·,·,·,·,·,0,·
COc1ccc2c3c(n(C)c2c1)[C@H](CO)N(C(=O)CN(C)C)CC31CN(S(C)(=O)=O)C1,·,3,·,6,-5,0,·
CCOC(=O)CCc1nc2ccccc2[nH]1,-5,5,-2,4,-14,·,·
